Screens (PubChem)
Rows were chosen to be rich in hits. Some 3.3% of all compounds tested hit in one or more screens of this group.
DENV2 CPE – DENV2-induced cell death inhibition; hit rate 1.7% among 350,000; DENV2-infected cells, cytopathic effect rescue, plate reader; AID 651640; CPE inhibition, % at 9.99 µM; in the data active = CPE inhibition above about 20%, passing the limit was not always enough; inconclusive = no clear call, values can overlap the other calls; tested in BHK-21 cells
PglD inh – blocks C. jejuni PglD acetyltransferase activity | purified PglD enzyme, DTNB colorimetric CoA detection | inhibition, % at 12.5 µM | hit rate 0.098% among 360,000 | AID 602405; in the data active = inhibition above about 16%, passing the limit was not always enough; inconclusive = no clear call, values can overlap the other calls
XiGFP reactiv – X-chromosome reactivation activator; XiGFP mouse fibroblasts, % GFP-positive cells imaging, 3 d; cells co-treated with 5-aza-dC sensitizer; scaled so ellipticine positive control = 100%; activation, % at 7.58 µM; hit rate 0.055% among 360,000; AID 743238;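 active = mean normalized replicate activation at least 10% and every replicate at or above 10%; inconclusive = only one of the two criteria met; inactive = mean below 10% and not all replicates reach 10%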
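Assay system: SV40-immortalized XiGFP fibroblast cells, line 68-5-11; buffer or medium: DMEM plus 5-aza-dC sensitizer; compound: one concentration, pinned; timing: compounds 3 days, fix/stain 15 min at room temperature; benchmarks: positive control ellipticine, 6 µM final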
FGF22 binding – FGF22 (human) thermal shift binding. recombinant FGF22 thermal shift, SYPRO orange fluorescence; percent of sucrose octasulfate shift, DMSO zero. AID 651658. hit rate 1.5% among 340,000. activity (Tm shift, normalised), % at 9.99 µM. Q9HCT0;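 active = mean Tm shift, scaled 0 neutral to 100 positive control, at about 1.3% or above, every replicate too, limit read from the data; inconclusive = no clear call, values can overlap the other calls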
Statin myotox sup – suppression of simvastatin myotoxicity. C2C12 myotubes + simvastatin, ATP luminescence, 48 h; scaled: DMSO 0, geranylgeraniol control 100. rescue of ATP level, % at 7.49 µM. hit rate 0.78% among 330,000;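 active = mean ATP rescue above about 67%, or every replicate alone reaching that limit, limit read from the data, passing the limit was not always enough; inconclusive = no clear call, values can overlap the other calls; inactive = mean under the limit and some replicate under it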;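 note: myotubes were challenged with 10 µM simvastatin during compound exposure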
E-sel inducer – induces E-selectin expression in human endothelial cells | P16581 | HUVEC E-selectin immunofluorescence imaging; normalized: neutral wells 0, TNF-alpha wells 100 | activation, % at 7.58 µM | hit rate 0.37% among 260,000;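 active = mean E-selectin-positive cell signal at least 10% of the positive control, reached in at least 60% of replicates, without over 20% cell loss; inconclusive = no rule given, readout overlaps actives, possibly toxicity-flagged; inactive = the rest, including those meeting only one limit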
Target sequence (P16581 whole entry, looked up): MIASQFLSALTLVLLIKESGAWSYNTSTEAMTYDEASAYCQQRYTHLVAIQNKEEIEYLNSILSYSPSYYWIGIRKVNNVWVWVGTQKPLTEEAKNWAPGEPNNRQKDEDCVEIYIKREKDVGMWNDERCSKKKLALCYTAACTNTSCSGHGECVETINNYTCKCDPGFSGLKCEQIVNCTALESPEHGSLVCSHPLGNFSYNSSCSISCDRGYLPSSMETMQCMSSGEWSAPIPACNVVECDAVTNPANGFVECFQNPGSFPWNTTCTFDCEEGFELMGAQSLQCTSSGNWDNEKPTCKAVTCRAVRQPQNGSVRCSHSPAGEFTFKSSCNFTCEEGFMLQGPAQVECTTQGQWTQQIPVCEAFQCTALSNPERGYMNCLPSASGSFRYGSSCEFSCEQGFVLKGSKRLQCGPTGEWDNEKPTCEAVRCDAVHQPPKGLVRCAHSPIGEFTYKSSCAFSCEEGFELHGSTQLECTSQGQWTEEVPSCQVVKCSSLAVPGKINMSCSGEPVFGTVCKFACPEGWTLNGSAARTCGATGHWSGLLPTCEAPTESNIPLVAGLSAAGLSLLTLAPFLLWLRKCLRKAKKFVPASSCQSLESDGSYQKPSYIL
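Read-out: % PE-positive cells | Test system: HUVEC | Doses: One compound dose added by pin transfer | Buffer or medium: EGM-2 over gelatin coat | Signal: Immunofluorescence imaging | Benchmarks: TNF-alpha, DMSO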
A number is an active result; – = inactive; ? = inconclusive; · = not tested or not shown; ! = not active in a repeat.

SMILES	DENV2 CPE	PglD inh	XiGFP reactiv	FGF22 binding	Statin myotox sup	E-sel inducer
C[C@@H]1CN([C@@H](C)CO)C(=O)c2cccc(NC(=O)NC3CCCCC3)c2O[C@H]1CN(C)C(=O)Nc1ccc(F)cc1	–	–	–	–	–	–
C[C@@H]1CCCCO[C@H](CN(C)S(=O)(=O)c2ccc(F)cc2)[C@@H](C)CN([C@H](C)CO)C(=O)c2cc(NS(=O)(=O)c3cn(C)cn3)ccc2O1	23	–	–	–	·	·
O=C(Nc1ccccc1F)N1[C@@H]2CNC[C@H]1C2c1ccc(-c2ccccc2)cc1 (stereo not given in full)	–	·	–	·	·	–
Cc1ccc(C(=O)NCc2ccncc2)cc1S(=O)(=O)Nc1cccc(C)c1C	–	–	–	–	–	–
CC(C)C#Cc1ccc([C@H]2[C@H]3CN(CC4CC4)CCCCN3[C@H]2CO)cc1	–	–	–	–	·	–
Cc1nnc(SCC(=O)NCc2ccco2)n1-c1ccccc1	·	–	·	·	–	·
O=C(C[C@H]1CC[C@@H]2[C@H](COC[C@@H](O)CN2S(=O)(=O)c2ccc(F)cc2)O1)NCc1ccc(Cl)c(Cl)c1	–	–	–	–	–	–
CO[C@H]1CN(C)C(=O)c2ccc(NC(=O)NC(C)C)cc2OC[C@H](C)N(Cc2ccc(-c3ccccn3)cc2)C[C@H]1C	68	–	–	–	–	–
COc1ccc2c3c([nH]c2c1)[C@H](CO)N(S(=O)(=O)c1cn(C)cn1)CC31CCN(Cc2ccccc2)CC1	–	·	–	–	·	–
O=C(Cc1cccc(NC(=O)C2CCCN(C(=O)C3CCCC3)C2)c1)Nc1ccc(C(=O)N2CCOCC2)cc1 (stereo not given)	27	–	–	–	–	–
Cc1ccc(S(=O)(=O)NCC[C@@H]2CC[C@@H](NC(=O)CC3CC3)[C@@H](CO)O2)cc1	–	–	–	–	–	–
CCOc1ccccc1NC1=NCC(=O)N1Cc1ccc(F)cc1	–	–	·	–	–	·
CC(C)C#Cc1ccc([C@@H]2[C@H]3CN(CC4CC4)CCCCN3[C@H]2CO)cc1	26	–	–	–	·	–
C[C@@H]1CN(C)C(=O)Cc2ccccc2O[C@H]1CN(C)C(=O)OC(C)(C)C	·	·	–	·	·	·
O=C(Nc1ccc(F)cc1)Nc1ccc2c(c1)[C@@H]1C[C@H](CC(=O)N3CCCCC3)O[C@@H](CO)[C@@H]1O2	–	–	–	–	–	–
COc1ccccc1/C=N/NC(=O)CCn1cnc2ccccc21	–	·	–	44	·	·
COc1cccc(NC(=O)C[C@H]2CC[C@@H]3[C@@H](COc4ccc(NC(=O)C5CCCCC5)cc4C(=O)N3C)O2)c1	33	–	–	–	–	–
COc1cc(N(C)C)ccc1C=c1c2ccccc2n2c1cc(-c1ccccc1)[n+]2C	–	·	–	–	·	160.4
CN1c2ccc(-c3ccccc3)cc2[C@H]2[C@H](CCN2C(=O)Cc2ccccc2)[C@@H]1CO	–	–	–	–	–	–
O=C(c1cccnc1)N1CC2(C1)[C@H](c1ccccc1)[C@@H](CO)N2Cc1ccccc1	108.0	·	–	–	·	–
FC(F)Oc1ccc(NC(=S)N2CCN(Cc3ccccc3)CC2)cc1	–	·	–	44	·	·
Cc1ccccc1OCCCCN1CCCCC1	33.9	–	–	–	–	·
C[C@H]1CN([C@@H](C)CO)C(=O)Cc2cc(NS(C)(=O)=O)ccc2O[C@H]1CN(C)S(=O)(=O)c1ccc(F)cc1	23	–	–	–	–	–
C[C@@H]1CN([C@H](C)CO)C(=O)c2cc(NC(=O)c3ccccc3)ccc2O[C@@H](C)CCCCO[C@@H]1CN(C)C(=O)c1ccccc1	·	–	–	1.4	·	·
O=S(=O)(c1ccccc1F)N1CC[C@@H]2[C@H]1c1cc(-c3cccc(F)c3)ccc1N[C@@H]2CO	·	–	–	·	–	–
SMILES	DENV2 CPE	PglD inh	XiGFP reactiv	FGF22 binding	Statin myotox sup	E-sel inducer
Nc1nc2ccc([N+](=O)[O-])cc2[nH]1	–	–	–	–	–	–
CCOC(=O)CCc1c(C)nc2c(c(C)nn2-c2ccccc2)c1C	–	–	–	–	–	–
COCC(=O)Nc1ccc2c(c1)OC[C@H](C)N(Cc1cccc(F)c1)C[C@H](C)[C@H](OC)CN(C)C2=O	–	–	–	–	–	–
C[C@H](CO)N1C[C@H](C)[C@H](CN(C)S(=O)(=O)c2ccc(F)cc2)Oc2ccc(NC(=O)Nc3ccc(F)cc3)cc2CC1=O	?	–	–	–	–	–
c1ccc(Nc2nnc(-c3cccnc3)s2)cc1	–	·	–	–	–	48
O=C(Nc1ccc2ccccc2c1)[C@@H]1C[C@H]1[C@@H](NP(=O)(c1ccccc1)c1ccccc1)c1ccccc1	40.3	–	–	–	–	–
CN(C)c1ccc(/C=C2\SC(=O)N(CC(O)Cn3c4ccccc4c4ccccc43)C2=O)cc1 (stereo not given)	·	–	–	·	·	·
O=c1c(-c2ccc(O)cc2)coc2cc(O)cc(O)c12	–	–	·	–	–	·
COc1ccc(/C=N\NC(=O)c2ccccc2)cc1COc1ccc(F)cc1	–	–	–	–	–	–
O=C(Nc1cc(F)ccc1F)N1CCCCN2[C@H](C1)[C@H](c1ccc(-c3ccccc3)cc1)[C@@H]2CO	36.3	–	–	–	·	–
N#Cc1ccccc1	30	–	·	–	–	·
CCOC(=O)CCc1c(C)c2c(C)nn(-c3ccccc3)c2[nH]c1=O	37	–	–	–	–	–
C[C@H]1CN([C@@H](C)CO)C(=O)c2cc(NC(=O)C3CC3)ccc2O[C@@H]1CN(C)CC1CCCCC1	–	–	–	–	81	–
COc1ccc(NC(=O)COc2ccccc2)c(OC)c1	·	–	·	·	98	·
Cc1ccc(S(=O)(=O)N(C)CC(=O)Oc2ccc(-c3nnco3)cc2)cc1	126.1	–	–	–	–	·
O=C(NNC(=O)c1cccc2ccccc12)c1cccc(F)c1	–	–	–	43	–	–
Cc1cc(C(=O)Nc2cccc3c2O[C@@H](CN(C)S(=O)(=O)c2cn(C)cn2)[C@H](C)CN([C@@H](C)CO)C3=O)n(C)n1	?	–	–	–	–	·
CCCc1cc(=O)oc2cc(C)cc(OCC(=O)N[C@@H](CSCc3ccccc3)C(=O)O)c12	–	–	·	7.2	–	·
C[C@@H]1CN([C@@H](C)CO)S(=O)(=O)c2ccc(Br)cc2O[C@H]1CN(C)C(=O)c1ccncc1	–	–	–	43!	–	–
CO[C@H]1CC[C@@H]2CCOc3ccc(C#N)cc3C(=O)N(C)C[C@@H](OC)[C@@H](C)C(=O)N(C)C[C@H]1O2	–	–	–	–	75.4	–
CNC[C@@H]1Oc2ccc(NC(=O)CCCN(C)C)cc2CC(=O)N([C@@H](C)CO)C[C@H]1C	–	·	–	·	·	·
